# High-throughput results from PubChem BioAssay.
# T cruzi growth-1: blocks T. cruzi growth in NIH3T3 culture | T. cruzi beta-gal in NIH3T3, GalScreen luminescence, 90 h | inhibition, % at 8.34 µM | 77,000 compounds, 5.9% hits;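 active means mean inhibition above about 93%, with at least 55% of replicates each passing it, limit read from the data, passing the limit was not always enough; inconclusive means only one of those two conditions holds; inactive means neither condition holds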
# IDH1 mut inh: blocks human IDH1 R132H reductase activity. diaphorase/resazurin fluorescence, 60 min. inhibition, % at 10 µM. 70,000 compounds, 0.18% hits; in the data active means inhibition above about 34%; inconclusive means no clear call, values can overlap the other calls; inactive means below about 11%;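 further: 0% = DMSO and 100% = no enzyme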
# Target sequence (O75874 whole entry R132H): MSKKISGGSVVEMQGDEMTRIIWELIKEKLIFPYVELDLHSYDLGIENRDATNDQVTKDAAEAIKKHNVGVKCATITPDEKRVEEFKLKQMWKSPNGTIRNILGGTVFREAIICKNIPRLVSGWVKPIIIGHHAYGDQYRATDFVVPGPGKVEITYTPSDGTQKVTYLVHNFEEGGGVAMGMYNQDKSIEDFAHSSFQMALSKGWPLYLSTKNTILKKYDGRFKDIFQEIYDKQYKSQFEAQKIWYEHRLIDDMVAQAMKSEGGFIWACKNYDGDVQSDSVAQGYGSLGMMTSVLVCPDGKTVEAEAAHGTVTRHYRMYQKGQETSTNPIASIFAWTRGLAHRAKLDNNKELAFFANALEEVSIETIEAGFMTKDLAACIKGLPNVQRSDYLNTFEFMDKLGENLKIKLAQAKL
# GASC1 inh: blocks human GASC-1 (KDM4C) demethylase activity; 96,000 compounds, 0.15% hits; Q9H3R0; GST-KDM4C 2-372, H3K9me3 peptide, LANCE TR-FRET; inhibition, % at 12.5 µM;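 active means mean replicate inhibition above about 25%, with at least 55% of replicates also reaching it, limit read from the data, passing the limit was not always enough; inconclusive means only one of those two conditions met; inactive means neither condition met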
#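 System: N-terminal GST-fused human GASC-1 (KDM4C) fragment, residues 2-372 / Amount: 10 nM GST-KDM4C in enzyme reaction / Also added: H3K9me3 peptide with Fe(II)/2OG / Times: 30 min demethylation and 1 h detection at room temperature / Signal: LANCE TR-FRET / Read-out basis: Fall in 671/618 emission ratio as inhibition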
# Pf Dd2 inh: blocks growth of Plasmodium falciparum Dd2 parasites. P. falciparum Dd2 growth, SYBR Green, 72 h; active compounds read low. activity change, % at 10 µM. 94,000 compounds, 2.3% hits. AID 1159554; in the data active means activity change below about -80%; inconclusive means no clear call, values can overlap the other calls
# T cruzi growth-2: blocks T. cruzi growth in NIH3T3 host cells; shares compounds with T cruzi growth-1; T. cruzi beta-gal in NIH3T3, GalScreen luminescence, 90 h; inhibition, % at 8.35 µM; 5,600 compounds, 72% hits; AID 651739;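 active means mean replicate inhibition above about 95% and at least 55% of replicates individually reaching it, limit read from the data; inconclusive means only one of the two criteria is met; inactive means neither criterion is met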
# T cruzi growth-3: inhibitors of T. cruzi proliferation. shares compounds with T cruzi growth-1. T. cruzi beta-gal in NIH3T3, GalScreen luminescence, 90 h. inhibition, % at 2.09 µM. 5,600 compounds, 21% hits;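 active means mean inhibition above about 95%, with at least 55% of replicates also reaching it, limit read from the data; inconclusive means meets just one of the two conditions; inactive means meets neither condition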;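 further: plate controls were neutral control median for no effect and positive control median for full effect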
# 3T3 cytotox: NIH/3T3 (mouse) viability loss; shares compounds with T cruzi growth-1; NIH/3T3 viability, CellTiter-Glo ATP luminescence, 90 h; cytotoxicity (signal decrease), % at 8.35 µM; 5,600 compounds, 14% hits;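 active means mean signal decrease across replicates above about 35% based on untreated-well scatter, with enough replicates individually passing, limit read from the data; inconclusive means no rule stated though some were filed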;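 further: 0% = median of neutral control wells and 100% = median of positive control wells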
# 3T3 cytotox 2: cytotoxicity in mouse NIH/3T3 fibroblasts | shares compounds with T cruzi growth-1 | NIH/3T3 viability, CellTiter-Glo ATP luminescence, 90 h | inhibition, % at 24.9 µM | 5,600 compounds, 56% hits | AID 651744;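 active means mean loss of cell viability signal at or above a set limit, and enough replicates individually reaching it; inconclusive means meets only the mean limit or only the replicate share; inactive means meets neither condition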;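 further: 0% = median of neutral control wells and 100% = median of positive control wells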
# An asterisk follows results filed as active; ? = inconclusive; / = no result shown. Only some compounds are listed: those with a hit (about 5.8% of all), similar ones and a draw of the others.
SMILES,T cruzi growth-1,IDH1 mut inh,GASC1 inh,Pf Dd2 inh,T cruzi growth-2,T cruzi growth-3,3T3 cytotox,3T3 cytotox 2
C[C@@H]1CN([C@H](C)CO)C(=O)c2cc(NC(=O)C3CCCCC3)ccc2O[C@@H](C)CCCCO[C@H]1CN(C)S(=O)(=O)c1ccc(F)cc1,26,2,-1,-80,/,/,/,/
C[C@H]1CN([C@@H](C)CO)C(=O)c2ccccc2-c2ccccc2CO[C@@H]1CN(C)Cc1ccc(C(F)(F)F)cc1,/,/,-1,-26,/,/,/,/
O=C(c1cccc(F)c1)N1CCCCN2[C@H](C1)[C@@H](c1ccc(-c3cncnc3)cc1)[C@@H]2CO,22,/,4,20,/,/,/,/
C[C@H](CO)N1C[C@H](C)[C@@H](CN(C)Cc2ccccn2)Oc2cc(-c3ccncc3)ccc2S1(=O)=O,109*,0,2,-50,99*,105*,55*,88*
COc1ccc(S(=O)(=O)N(C)C[C@H]2OCCCC[C@H](C)Oc3ccc(NC(=O)Cc4ccccc4)cc3C(=O)N([C@@H](C)CO)C[C@H]2C)cc1,102,1,1,?,/,/,/,/
C[C@@H]1CN([C@@H](C)CO)S(=O)(=O)c2ccc(-c3ccncc3)cc2O[C@@H]1CN(C)Cc1cncnc1,89,0,1,35,/,/,/,/
C[C@@H]1CN([C@H](C)CO)C(=O)c2cc(NC(=O)CCCN(C)C)ccc2O[C@@H](C)CCCCO[C@@H]1CN(C)S(=O)(=O)c1ccc(F)cc1,-31,/,2,-28,/,/,/,/
Cc1noc(C)c1NC(=O)N(C)C[C@@H]1Oc2ccc(NC(=O)Cc3ccccc3)cc2CC(=O)N([C@@H](C)CO)C[C@H]1C,34,0,-2,0,/,/,/,/
C[C@@H]1CCCCO[C@H](CN(C)Cc2ccc(C(F)(F)F)cc2)[C@H](C)CN([C@@H](C)CO)C(=O)c2cc(NC(=O)c3ccncc3)ccc2O1,90,/,0,-21,/,/,/,/
COc1ccc(S(=O)(=O)N(C)C[C@H]2Oc3c(NC(=O)Nc4ccc5c(c4)OCO5)cccc3C(=O)N([C@H](C)CO)C[C@H]2C)cc1,8,1,1,-14,/,/,/,/
CNC[C@H]1[C@@H](c2ccccc2)[C@@H](CO)N1C(=O)Nc1cccc(OC)c1,33,/,-5,-7,/,/,/,/
COc1ccc(NC(=O)N(C)C[C@H]2Oc3ncc(C#C[C@H](C)O)cc3C(=O)N([C@H](C)CO)C[C@H]2C)cc1,56,/,-1,-4,/,/,/,/
OC[C@H]1Nc2ccc(-c3cccc(F)c3)cc2[C@H]2[C@@H]1CCN2Cc1ccncc1,106*,/,5,-47,104*,74,21,92*
COc1ccc(C#Cc2cnc3c(c2)C(=O)N([C@H](C)CO)C[C@H](C)[C@H](CN(C)S(C)(=O)=O)O3)cc1OC,31,-2,0,-28,/,/,/,/
O=C(NC1CCCC1)N1CCCCN2[C@H](CO)[C@H](c3ccc(-c4cncnc4)cc3)[C@@H]2C1,102*,/,1,-10,20,0,11,10
C[C@@H]1CN([C@H](C)CO)S(=O)(=O)c2ccc(C#CC3CCCC3)cc2O[C@H]1CN(C)C(=O)Cc1ccccc1,113*,-5,1,?,106*,68,3,105*
C[C@H](CO)N1C[C@H](C)[C@H](CN(C)S(=O)(=O)c2ccccc2)Oc2ncc(C#Cc3ccc(F)cc3)cc2C1=O,?,-1,-3,-57,107*,54,21,16
